# Screens from PubChem.
# Shown are actives, neighbours in structure and some others; about 1.6% of the full set was active somewhere.
# 14-3-3 Bad inh: disrupts binding of bovine 14-3-3 zeta to phospho-Bad peptide | 0.71% of 220,000 active | TR-FRET 14-3-3zeta/Dy647-pBad peptide displacement, 1 h | P63103 | inhibition, % at 21.7 µM | AID 781;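 active = inhibition above about 70%, limit read from the data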;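 note: 0% = full 14-3-3 plus peptide FRET controls and 100% = background without 14-3-3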
# Target sequence (P63103 whole entry, looked up): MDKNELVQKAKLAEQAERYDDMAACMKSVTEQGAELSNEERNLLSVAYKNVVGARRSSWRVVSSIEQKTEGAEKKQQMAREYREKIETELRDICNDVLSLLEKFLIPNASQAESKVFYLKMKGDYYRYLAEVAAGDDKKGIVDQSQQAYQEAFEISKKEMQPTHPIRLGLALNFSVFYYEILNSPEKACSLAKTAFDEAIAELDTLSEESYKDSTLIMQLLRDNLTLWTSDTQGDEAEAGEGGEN
# PKD1 kinase inh: inhibitors of human PKD1 kinase; Q15139; PKD1 kinase fluorescence polarization assay; inhibition, % (test concentration not listed); 0.056% of 200,000 active; AID 797
# eIF4E-4G inh: blocks eIF4E binding to eIF4G; P63073+Q04637; TR-FRET eIF4E-eIF4GI(517-606) binding, 2 h; inhibition, % at 21.7 µM; 0.37% of 220,000 active; AID 782;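 active = inhibition above about 30%, limit read from the data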;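 note: 0% = full FRET control wells and 100% = background wells lacking eIF4GI fragment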
# RBBP9 inhibitor: inhibitors of human serine hydrolase RBBP9; O75884; recombinant RBBP9, FP-Rh probe fluorescence polarization; inhibition, % at 7.94 µM; 0.2% of 220,000 active; AID 1515;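 active = inhibition above the campaign mean of all tested compounds plus 3 SD, cut at about 14% in these data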;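 note: plate controls were DMSO wells with RBBP9 for no effect and wells lacking RBBP9 protein for full effect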
# Target sequence (O75884 whole entry, looked up): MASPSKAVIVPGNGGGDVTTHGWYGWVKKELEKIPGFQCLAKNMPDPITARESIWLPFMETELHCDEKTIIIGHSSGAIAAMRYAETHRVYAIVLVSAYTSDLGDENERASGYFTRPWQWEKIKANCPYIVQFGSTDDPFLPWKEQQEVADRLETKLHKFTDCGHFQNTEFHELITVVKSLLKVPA
#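 System: RBBP9 protein / Quantity: 2.5 µM RBBP9 dispensing solution, before mixing / Also added: Serine-hydrolase probe FP-Rh, 375 nM pre-mixing / Dosing: 7.94 µM single dose, 0.794% DMSO / Timing: enzyme-compound preincubation 30 min, then probe labeling 45 min, 25 °C / Signal: FP readout at 525/598 nm / Controls: DMSO-treated enzyme wells and wells lacking RBBP9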
# EBV gp42 block: blocks Epstein-Barr virus glycoprotein 42 binding | Q1HVG2 | Fluorescence polarization binding assay, mP read-out | inhibition, % (tested at 21.74 µM) | 0.42% of 220,000 active | AID 1085
# An asterisk follows results filed as active; . = no result shown; [ ] = remark or other dose. Cut-off read from the data, not from the text of the source, unless noted: active = inhibition above about 50%; inactive = the rest.
SMILES,14-3-3 Bad inh,PKD1 kinase inh,eIF4E-4G inh,RBBP9 inhibitor,EBV gp42 block
COc1cccc(-c2csc(N3CCN(C(=S)Nc4ccccc4C)CC3)n2)c1,-5.7,-7.4,-5.2,-9.6,1.4
N#Cc1ccc(Cl)cc1NC(=O)CSc1nc2nc(-c3cccs3)cc(C(F)(F)F)c2c(=O)[nH]1,38.9,.,30.9*,-18.8,-9.9
Fc1ccccc1N1CCN(CC2CC3C=CC2C3)CC1 (stereo unspecified),19.1,4.4,2.6,-8.0,-23.6
O=C1Cc2ccccc2C(c2ccc(Cl)cc2)N1 (stereo unspecified),-2.0,.,1.2,6.1,-8.5
Cc1ccc([N+](=O)[O-])cc1-c1ccc2cccc(C)c2n1,-2.1,-15.3,70.8*[fluorescence artefact?],4.9,-15.2
Cc1ccc[n+](-c2nc([O-])sc2C=O)c1,16.8,11.6,0.8,-3.0,142.1*
Cn1cc(/C=C2\SC(=S)N(NC(=O)c3ccccc3Cl)C2=O)c2ccccc21,-6.9,-2.9,7.8,-6.9,87.3*
N#Cc1ccc(C(=O)OCC(=O)Nc2ccc(S(N)(=O)=O)cc2)cc1,-1.6,.,4.1,-1.6,-13.8
Oc1oc(-c2ccccc2)nc1C=Nc1cccc2ccccc12,-1.9,1.4,-3.1,-11.4,75.3*
O=C(CN(c1ccccc1)S(=O)(=O)c1ccccc1[N+](=O)[O-])Nc1ccccc1C(=O)N1CCOCC1,-6.0,8.0,-2.7,-6.7,-7.5
CCCCOCCCNS(=O)(=O)c1ccccc1,4.5,-1.3,5.6,-0.8,1.5
CCN(CC)C(=O)CC(c1cc(OC)c(OC)c(OC)c1)c1c(OC)cc(OC)c2c(-c3ccccc3)cc(=O)oc12 (stereo unspecified),61.5,.,34.5*,.,98.8*
COc1ccc(CN2C(=O)c3cccnc3C2Nc2ccc(C)cc2)cc1 (stereo unspecified),28.2,-7.8,-1.5,-9.6,-8.2
COc1ccc2c(c1)nc(SCC(=O)c1ccc(Br)s1)n2C,84.0*,-4.3,-4.2,-6.0,-10.4
Cc1ccc2[nH]c3c(c2c1)CN(C)CC3,74.5*,-5.2,-1.3,6.0,-12.0
CCCCn1nc(-c2ccccc2)c2nc3ccccc3nc21,2.7,0.7,2.4,-0.3,154.4*
O=C1c2ccccc2C(=O)c2c(NCc3cccnc3)cccc21,17.2,-8.7,14.7,-12.6,-1.5
NC(=O)COC(=O)CC12CC3CC(CC(Br)(C3)C1)C2,-16.9,-0.6,0.3,-4.3,-7.0
CCn1c(=O)c2cc(C(=O)N3CCCC3)sc2c2ccccc21,25.6,4.6,7.7,-3.0,-5.6
COc1ccc2c(c1)CC(C1(O)C(=O)N(C)c3ccccc31)C2=O (stereo unspecified),74.4*,-2.5,9.9,-2.3,-23.2
CCCOc1ccc(-c2nn(-c3ccccc3)cc2/C=C2\SC(=S)N(C3CCS(=O)(=O)C3)C2=O)cc1 (stereo unspecified),4.4,-8.6,1.2,-1.6,69.4*
O=C1NC(c2ccc3c(c2)OCO3)Oc2ccccc21 (stereo unspecified),14.7,-5.4,37.3*[fluorescence artefact?],-10.0,-2.0
CCOC(=O)Nc1sc(=S)n(C)c1C,84.2*,-16.7,-4.5,-3.4,1.9
CC(C)(C)C(=O)OC/C(N)=N/OC(=O)c1ccc(Cl)cc1,91.0*,.,-0.3,-9.5,-0.2
CO/N=C1\CCn2c1c(C)c1ccccc12,71.5*,.,23.0,1.8,-3.6
SMILES,14-3-3 Bad inh,PKD1 kinase inh,eIF4E-4G inh,RBBP9 inhibitor,EBV gp42 block
CC(=O)NS(=O)(=O)c1ccc2sc(C)nc2c1,2.9,.,10.1,0.6,4.3
Cc1cc(C)c(C#N)c(SCC(=O)N2CCCCC2)n1,-5.8,-2.6,0.0,-5.6,119.3*
COc1ccc(CN2CCSCC2)cc1O,76.4*,-8.6,-9.5,3.5,-13.3
CCc1ccc(S(=O)(=O)Nc2cc(SCC(=O)O)c(O)c3ccccc23)cc1,41.2,-7.7,5.2,0.9,-10.2
Fc1cccc(CN2CCCCCCC2)c1,78.3*,-4.2,0.5,-7.2,-14.7
NS(=O)(=O)c1ccc(N=Nc2ccc(=O)[nH]c2O)cc1,72.9*,.,37.2*,-6.2,0.7
